# Compound activity deposited in PubChem by several laboratories.
# In the library only some 1.9% were active in any assay of this set; here they are far more common.
# VIM-2 inh = VIM-2 metallo-beta-lactamase inhibitors, primary screen, biochemical, epi-absorbance readout, Pseudomonas aeruginosa enzyme; 290,000 compounds, 0.89% hits; purified VIM-2, nitrocefin hydrolysis, epi-absorbance fluorescence; inhibition, % at 5.6 µM; AID 1527, 2009;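 active = inhibition above the mean of all tested compounds plus 3 SD, cutoff set per screening run, cut at about 7.5% in these data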;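 also: red hydrolysis product quenches plate fluorescence so inhibitors raise well fluorescence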
# HCV core dimer = inhibitors of HCV core protein dimerization, primary screen, biochemical, TR-FRET, high-throughput. TR-FRET GST/Flag-core106 dimerization, 1536-well. inhibition, % at 5 µM. 300,000 compounds, 0.33% hits;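 active = inhibition above the mean of all tested compounds plus 3 SD, set per screening campaign, cut at about 45% in these data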
#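 assay system = GST-tagged and Flag-tagged HCV core protein residues 1-106 | controls = unlabelled core106 and no-GST-core106 wells | incubation = compound-protein-antibody incubation 4 h at 22.5 °C | probe or stimulus = Eu donor and XL665 acceptor anti-tag antibodies | read-out = % inhibition based on acceptor/donor emission ratio | signal = TR-FRET 671 and 617 nm emission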
# NadD block = inhibitors of S. aureus NadD, primary screen, biochemical, colorimetric, uHTS. inhibition, % at 20 µM. purified NadD enzyme, colorimetric absorbance read-out. 360,000 compounds, 0.78% hits. Nicotinate-nucleotide adenylyltransferase NadD (Staphylococcus aureus N315); in the data active = inhibition above about 26%
# IMP-1 inhibitor = IMP-1 metallo-beta-lactamase inhibitors, primary screen, biochemical, epi-absorbance readout, Pseudomonas aeruginosa enzyme; metallo-beta-lactamase IMP-1 (Pseudomonas aeruginosa); purified IMP-1, nitrocefin hydrolysis, epi-absorbance fluorescence; inhibition, % at 5.6 µM; 290,000 compounds, 0.45% hits; AID 1556, 2009;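 active = inhibition above the mean plus 3 SD of all compounds in the same screening run, cut at about 4.5% in these data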
#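 Assay system: purified recombinant IMP-1 beta-lactamase. Input: IMP-1 0.2 nM before substrate addition. Buffer or medium: Zinc- and detergent-supplemented HEPES buffer, pH 7.1. Schedule: 25 °C, 15 min preincubation, 25 min reaction. Signal: Epi-absorbance fluorescence, 480 nm excitation, 530 nm emission. Evaluation: percent inhibition from optical density relative to buffer-blank wells.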
# NadD conf = inhibitors of S. aureus NadD, confirmation, biochemical, colorimetric, single concentration; purified S. aureus NadD, colorimetric enzyme assay; shares compounds with NadD block; AID 624309, 2012; inhibition, % at 20 µM; 2,000 compounds, 13% hits; in the data active = inhibition mostly above about 42%, no sharp cut-off; inactive = mostly below about 42%
# Numbers stand for hits; 0 = inactive; - = not tested or not shown.
SMILES,VIM-2 inh,HCV core dimer,NadD block,IMP-1 inhibitor,NadD conf
Cn1c(-c2ccc(C=O)s2)nc2c3ccccc3c3ccccc3c21,0,0,50,0,0
CCCCCCC(=O)Nc1nc(C)c(-c2csc(Nc3cc(Cl)ccc3C)n2)s1,0,0,39,19,0
O=C(Nc1ccc(N2CCCCCC2)cc1)c1cccc(S(=O)(=O)N2CCOCC2)c1,-,-,0,-,-
Cc1nc(SCC(=O)c2cc3ccccc3oc2=O)c(C#N)c(-c2cccs2)c1C(=O)Nc1ccccc1,0,0,33,0,0
COCCn1c(SCc2cc(=O)n3ccsc3n2)nnc1-c1ccncc1,0,0,0,0,-
Cc1ccc(Cn2c(C(C)Nc3nc(-c4ccc(F)cc4)cs3)nc3cc(Cl)c(Cl)cc32)cc1 (stereo not drawn),-,0,50,-,0
Cc1ccc2c(c1)[C@@H]1[C@H](CO2)[C@H](c2ccccc2)[C@@]2(C)C(=O)N[C@H](C)C(=O)N12,-,-,0,-,-
Cc1cc(C)c(NC(=O)CSc2nc3ccc(NC(=O)CSc4nnnn4Cc4ccccc4)cc3s2)c(C)c1,0,0,47,0,0
Clc1ccc(C2=Nn3c(nnc3-c3n[nH]c4c3CCC4)SC2)cc1Cl,0,0,30,0,0
COc1ccc(NC(=O)CN(C)C(=O)CNC(=O)c2ccc3ccccc3c2)cc1,-,-,0,-,-
COc1ccc(NS(=O)(=O)c2cccc(C(=O)NC3CCC(O)CC3)c2)cc1 (stereo not drawn),0,0,0,0,-
Cc1ccc(O)c(C(=O)c2cnc3c(c2)c(-c2ccc(F)cc2)c(C#N)c(=O)n3C)c1,0,0,28,0,0
CN(C)C(=S)Nc1ccc2c(c1)OCCO2,0,0,0,0,-
C[C@H](CO)N1C[C@H](C)[C@@H](CN(C)Cc2ccncc2)Oc2c(NC(=O)Cc3ccccc3)cccc2C1=O,-,-,0,-,-
Cc1cc([N+](=O)[O-])c2[nH]c(C(=O)N/N=C/c3ccccc3C(=O)O)c(-c3ccccc3)c2c1,0,-,34,0,0
CC(=O)Nc1ccc(S(=O)(=O)N2CCC(C(=O)NCCC(=O)NCc3ccccc3)CC2)cc1,0,0,0,0,-
CCOc1ccccc1NC(=O)CCS(=O)(=O)c1ccc(OC)cc1,0,0,0,0,-
COc1cc(/C=N/NC(=O)c2cc3ccccc3cc2O)ccc1OCCN1CCCCC1,0,0,0,0,-
COc1cc(NC(=O)c2ccccc2Cl)c(OC)cc1NC(=O)CN1CCCCC1,0,0,0,0,-
COc1ccc(OC)c(Nc2nc(-c3sc(NC(=O)C(C)(C)C)nc3C)cs2)c1,0,0,0,0,-
O=S(=O)(c1ccc(Cl)cc1)N1CCN(c2nc(-c3cccs3)nc3ccccc23)CC1,0,-,30,0,0
CC(C)Cn1c(-c2ccc(F)cc2)n[nH]c1=S,0,0,0,0,-
Cc1ccc(NC(=S)N2CCCCC2)cc1C,0,0,0,0,-
Cc1cc2nc(-c3ccc(SCC(=O)Nc4ccc5c(c4)OCCO5)nc3)[nH]c2cc1C,0,0,30,0,0
NC(=O)[C@@H]1CC2(CC(c3cccc(NC(=O)CC(c4ccccc4)c4ccccc4)c3)=NO2)CN1C(=O)c1ccc(Cl)cc1 (stereo partly drawn),-,0,32,-,0
SMILES,VIM-2 inh,HCV core dimer,NadD block,IMP-1 inhibitor,NadD conf
Cc1cc(C)n2nc(C(=O)N/N=C/c3ccccc3Cl)nc2n1,0,0,0,0,-
CCCOc1ccc(C(=O)N/N=C/c2ccc(-c3ccc(S(=O)(=O)Nc4ncccn4)cc3)o2)cc1,0,0,32,0,49
CSc1c(C#N)sc(=S)n1-c1ccc(C)cc1,0,0,0,0,-
COCCn1c(C)cc(C2=NNC(=Nc3ccccc3F)SC2)c1C,0,0,38,0,0
CCOc1cccc(=O)c2c(C)oc(C)c12,0,0,0,0,-
COCCCN1C(=O)C(CC(=O)NC2CCCCC2)CC(C(=O)N2CCCCCC2)=C1C (stereo not drawn),-,-,0,-,-
CCOc1cccc(=O)c2c(C)n(CC(=O)c3ccccc3)c(C)c12,0,0,48,0,0
Cc1ccc(N2CSC3=C(C#N)C(c4cccs4)CC(=O)N3C2)cc1 (stereo not drawn),0,0,31,5.6,0
OCCCn1c(C2CCCN2c2nc(-c3ccc(F)cc3)cs2)nc2cc(Cl)c(N3CCCCC3)cc21 (stereo not drawn),-,0,33,-,0
O=C(Nc1ccc(Cl)cc1)c1nc[nH]c1C(=O)NCCCCNC(=O)c1[nH]cnc1C(=O)Nc1ccc(Cl)cc1,-,-,30,-,0
N#Cc1c(-c2ccccc2)c(-c2ccccc2)nn(CC(=O)NNC(=O)Nc2ccc(Cl)c(Cl)c2)c1=O,0,0,51,0,0
Cc1cccc(-c2nnn3c2nc(NCCc2ccc(S(N)(=O)=O)cc2)c2ccccc23)c1,0,0,34,0,0
CC(=O)c1nn(-c2cccc(C)c2)cc1C(=O)c1cccc(Br)c1,-,0,0,-,-
Cn1c(=O)c2cc(NC(=O)NCCc3cccs3)ccc2n1Cc1ccccc1,-,-,0,-,-
CN(C)c1nc(-c2cn(CCC#N)c3ccccc23)cs1,0,0,0,0,-
COc1ccccc1NS(=O)(=O)c1cc(NC(=O)Nc2ccccc2)ccc1N1CCCCC1,0,0,35,0,0
O=C(CCCCn1c(=S)[nH]c2ccsc2c1=O)NCc1ccc2c(c1)OCO2,0,0,30,0,0
Cc1cc(C)n2[nH]c(=O)cc2n1,-,-,0,-,-
COc1cccc(/C=N/NC(=O)c2oc3nc(-c4ccccc4)cc(-c4ccco4)c3c2N)c1,0,0,0,0,-
CCOc1ccc(NC(=O)CSc2nnc(-c3cc(C)[nH]n3)n2N)cc1,0,0,0,0,-
COc1cc(NC(=O)CSc2ncnc3sc4c(c23)CCC(C)C4)c(C(=O)O)cc1OC (stereo not drawn),0,0,36,0,0
Cc1noc(/C=C/c2ccco2)c1S(=O)(=O)N1CCC(C(=O)N2c3ccccc3CC2C)CC1 (stereo not drawn),0,0,39,0,0
Cc1ccc(CC(=O)N/N=C/c2ccc(OC(=O)c3ccc([N+](=O)[O-])cc3)cc2)cc1,0,0,33,0,0
Nc1ncnc2oc(-c3ccco3)c(-c3ccco3)c12,0,73,54,0,0
O=C(NC(=S)Nc1ccc(N2CCCC2)cc1)c1ccccc1[N+](=O)[O-],0,0,33,0,0
Cc1ccccc1C1C(C#N)=C2N=C(N)c3c(sc4c3CCCCC4)N2C2=C1C(=O)CCC2 (stereo not drawn),0,0,43,0,0
Cc1ccc(NC(=O)CN(C)C(=O)c2cc(-c3ccco3)nc3ccccc23)cc1,-,65,34,-,0
